Test results published in PMC7760462 (ACS Central Science, 2020).
pIC50: −log10 of the molar value. ≈ marks a conversion by molar mass, not a printed value.

Columns and labels:
MRSA (USA100) = test: Antimicrobial activity against extracellular bacteria; assay type: cell-based, methicillin-resistant Staphylococcus aureus; settings: Staphylococcus aureus, MRSA|USA100, 18 h, read-out: extracellular MIC, MRSA
S. aureus (ATCC12608) = test: Characterization of cell wall inhibition by SEM; assay type: cell-based, Staphylococcus aureus; settings: S. aureus treated 12 h at drug/bacteria ratio equivalent to MIC determination
In short: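 S. aureus ATCC12608 was treated with the test compound, with PBS, free vancomycin and the unconjugated polypeptide as comparators. Cell wall morphology was then examined by scanning electron microscopy.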

VRE (ATCC51858) = test: Antimicrobial activity against extracellular bacteria; assay type: cell-based, vancomycin-resistant enterococci; settings: Enterococcus, 18 h, read-out: extracellular MIC, VRE
[1] = by previous studies; cited from earlier work
RAW 264.7 macrophages = test: MTT cell viability assay; assay type: cell-based; settings: Mus musculus, RAW264.7, 24 h, read-out: IC50, RAW
[2] = system: kidney of MRSA-infected mice; test: Kidney histology analysis; assay type: in vivo, mice (CD1-IGS); settings: 72 h after infection (Figure 5e)
In short: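 Mice were infected with MRSA USA100 (2 × 10^7 CFU) by tail-vein injection at 0 h. They received intraperitoneal PBS, vancomycin (100 mg/kg), test compound (72 mg/kg) or unconjugated polypeptide (50 mg/kg, molar equivalent) at 24 and 36 h. Mice were sacrificed at 72 h, and kidneys were H&E-stained for granulomatous foci, immune-cell infiltration and tubular necrosis.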

[3] = system: bacteria exposed to subinhibitory concentrations; test: Resistance test by serial passage; assay type: cell-based

CN[C@H](CC(C)C)C(=O)N[C@H]1C(=O)N[C@@H](CC(N)=O)C(=O)N[C@H]2C(=O)N[C@H]3C(=O)N[C@H](C(=O)N[C@H](C(=O)O)c4cc(O)cc(O)c4-c4cc3ccc4O)[C@H](O)c3ccc(c(Cl)c3)Oc3cc2cc(c3O[C@@H]2O[C@H](CO)[C@@H](O)[C@H](O)[C@H]2O[C@H]2C[C@](C)(N)[C@H](O)[C@H](C)O2)Oc2ccc(cc2Cl)[C@H]1O [Van, vancomycin]
MIC (MRSA (USA100)): 0.69 µM (≈ 1 µg/mL) | cell wall appearance by SEM (S. aureus (ATCC12608)): damaged bacterial cell wall | MIC (VRE (ATCC51858)): 176 µM (≈ 255 µg/mL) | serum Cmax [1]: ~50 µg/mL | pIC50 (RAW 264.7 macrophages): < 3.15 | granulomatous foci in kidney (H&E) [2]: almost no granulomatous foci | resistance induction, change in MIC ([3]; over/after 20 passages at subinhibitory concentration): tripling | resistance induction, change in MIC ([3]; within 5 passages at subinhibitory concentration): MIC doubling
